# PAFAH2 inh = PAFAH2 (human) inhibition; hit rate 0.99% among 340,000; Q99487; recombinant PAFAH2, FP-rhodamine activity probe, fluorescence polarization; inhibition, % at 3.39 µM;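 active = inhibition above the mean over all tested compounds plus 3 SD, cut at about 30% in these data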;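 note: inhibitors block probe labeling of enzyme so polarization drops; 0% = enzyme with DMSO and 100% = wells lacking PAFAH2 protein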
# pPAFAH inh = pPAFAH (human) enzyme inhibition | Q13093 | recombinant pPAFAH, FP-rhodamine probe fluorescence polarization | inhibition, % at 3.39 µM | hit rate 1.5% among 330,000 | AID 463082;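 active = inhibition above the mean inhibition across the screen plus 3 SD, cut at about 25% in these data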;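 note: inhibitors block binding of the rhodamine activity-based probe so polarization drops; 0% = enzyme with DMSO and 100% = wells lacking pPAFAH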
# PAFAH1B3 FP inh = PAFAH1B3 (human) inhibition; Q15102; recombinant PAFAH1B3, FP-rhodamine probe, fluorescence polarization; inhibition, % at 3.39 µM; hit rate 0.28% among 340,000; AID 492972;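 active = inhibition above the screen-wide average of all tested compounds plus 3 SD, cut at about 25% in these data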;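 note: 0% = enzyme with DMSO only and 100% = wells lacking PAFAH1B3 protein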
# Target sequence (Q15102 whole entry, looked up): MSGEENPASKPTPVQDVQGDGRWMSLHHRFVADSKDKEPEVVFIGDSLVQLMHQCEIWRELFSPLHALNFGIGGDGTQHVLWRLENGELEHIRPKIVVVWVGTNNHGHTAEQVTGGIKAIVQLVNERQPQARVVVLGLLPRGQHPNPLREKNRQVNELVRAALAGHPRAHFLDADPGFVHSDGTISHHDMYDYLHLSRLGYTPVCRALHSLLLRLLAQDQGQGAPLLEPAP
# GRIN3A LBD mod = modulators (binders) of human NR3A ligand-binding domain | hit rate 2.5% among 340,000 | AID 1259313 | NR3A LBD differential scanning fluorimetry, Tm shift; 0% = protein alone, 100% = glycine-bound protein | Tm shift relative to glycine control, % at 25 µM;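 active = melting temperature shift of at least 10% of the positive control shift, at one fixed dose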
# UCH37 DUB inh = inhibitors of human deubiquitinating enzyme UCH37; purified proteasome/UCH37, Ub-AMC cleavage fluorescence; inhibition, % (concentration not given with the values); hit rate 0.33% among 330,000; Q9Y5K5;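 active = mean inhibition over replicate wells above about 20%, limit read from the data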;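 note: 0% = compound-free wells with enzyme and 100% = wells lacking proteasome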
#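 Reagent: Ub-AMC substrate; assay system: Proteasome-associated human UCH37 deubiquitinase; controls: no-proteasome and no-compound wells; read-out: % inhibition of Ub-AMC cleavage fluorescence; timing: 30 min preincubation with enzyme, 25 min cleavage at room temperature; signal: AMC fluorescence from Ub-AMC cleavage, excitation 355 nm, emission 460 nm; buffer or medium: Tris-HCl pH 7.4 plus ovalbumin, ATP-MgCl2, DTT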
# PAFAH1B2 inh = blocks human PAF acetylhydrolase 1b catalytic subunit 2 | P68402 | recombinant PAFAH1B2, FP-rhodamine activity probe, fluorescence polarization | AID 492953 | inhibition, % at 3.39 µM | hit rate 1.2% among 340,000;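 active = inhibition above the mean of all tested compounds plus 3 SD, cut at about 24% in these data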;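 note: 0% = enzyme with DMSO and 100% = wells lacking PAFAH1B2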
# Target sequence (P68402 whole entry, looked up): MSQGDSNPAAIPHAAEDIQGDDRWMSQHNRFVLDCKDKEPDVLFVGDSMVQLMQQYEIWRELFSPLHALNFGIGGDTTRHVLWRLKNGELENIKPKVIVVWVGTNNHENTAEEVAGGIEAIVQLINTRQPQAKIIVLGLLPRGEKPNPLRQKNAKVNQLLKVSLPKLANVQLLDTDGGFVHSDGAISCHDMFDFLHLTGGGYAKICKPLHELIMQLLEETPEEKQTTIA
# UCH37 reconfirm = reconfirmed inhibitor of human deubiquitinase UCH37. hit rate 27% among 480. shares compounds with UCH37 DUB inh. AID 624100. Proteasome-bound UCH37, Ub-AMC cleavage fluorescence. inhibition, % at 20 µM;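 active = average inhibition over replicates above about 50%, so the earlier screening hit is confirmed, limit read from the data; inactive = the rest, counted as false positives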;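 note: based on cleavage rate fitted by regression over a 30 min kinetic read; 0% = proteasome plus Ub-AMC and 100% = Ub-AMC without proteasome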
# * marks the source's active call; other numbers are inactive results; x = no result shown. Most compounds without a hit are left out; they make up all but 4.8% or so of the library.
SMILES,PAFAH2 inh,pPAFAH inh,PAFAH1B3 FP inh,GRIN3A LBD mod,UCH37 DUB inh,PAFAH1B2 inh,UCH37 reconfirm
C[n+]1ccc(C=NNc2nc(Cl)c(C#N)c(Cl)c2Cl)cc1,x,x,x,x,25.1*,x,31.6
O=C(/C=C/c1ccccc1)N/C(=C/c1ccccc1)C(=O)N1CCOCC1,-5.6,0.2,4.5,-0.7,44.6*,4.0,3.5
O=C(N=Nc1c(O)[nH]c2ccc([N+](=O)[O-])cc12)c1ccccc1[N+](=O)[O-],12.4,9.4,3.2,-3.3,61.4*,6.1,13.8
COc1ccc(OC)c(C2CC(=O)N3CN(c4ccccc4)CSC3=C2C#N)c1 (centres undefined),3.8,-2.2,2.3,-8.0,3.6,-0.3,x
COc1ccc2c(c1)CCCC2=NNC(=O)c1ccoc1C,x,x,x,x,0.3,x,x
O=S(=O)(NCc1ccc(F)cc1)c1ccccc1Br,0.6,0.5,4.0,-0.6,35.2*,25.3*,-11.0
O=C(NC1(O)C(=O)c2ccccc2C1=O)c1ccc(C(F)(F)F)cc1,x,0.2,x,2.8,79.0*,x,69.3*
O=C(COc1ccc([N+](=O)[O-])cc1)NN=Cc1ccccn1,x,x,x,x,3.3,x,x
CC(Oc1ccccc1)C(=O)N=Nc1c(O)[nH]c2ccc([N+](=O)[O-])cc12 (centres undefined),1.4,0.8,16.9,-2.6,67.0*,7.3,45.6
CN(C(=S)Nc1ccc(SC(F)F)cc1)C(c1ccccc1)c1ccccc1,-7.6,2.2,2.5,2.7,2.5,-2.7,x
O=C(c1ccco1)N1CCN(C(=NS(=O)(=O)c2cccs2)c2ccccc2Cl)CC1,x,x,x,x,0.0,x,x
O=C(NN=C(CC(=O)c1cccs1)C(F)(F)F)c1ccncc1,x,x,x,x,8.6,x,x
COc1ccc(C(=O)Nc2cccc(C(C)=NNC(=O)c3ccoc3C)c2)cc1OC,x,x,x,x,-0.5,x,x
O=C1CCCC2=C1C(c1ccc3c(c1)OCO3)c1c([nH]n(-c3ccccc3)c1=O)N2 (centres undefined),4.8,4.7,0.5,-0.2,31.8*,3.1,32.8
CC1=C(C(=O)OCc2ccccc2)C(c2ccccc2Cl)NC(=O)N1CCCC(=O)O (centres undefined),-0.5,3.8,-0.2,1.4,40.5*,2.3,9.0
CCOC(=O)Cc1csc(NN=Cc2ccccc2OC)n1,x,x,x,x,-5.3,x,x
O=C(C[n+]1ccc(/C=C/c2ccccc2)cc1)c1ccc2c(c1)OCCO2,2.9,9.0,-5.2,1.5,x,-2.0,x
CCOC(=O)NN=Cc1ccccc1OC/C=C/c1ccccc1,x,x,x,x,3.2,x,x
CCc1cccc(CC)c1NC(=O)C(NS(=O)(=O)c1cccs1)c1ccccc1 (centres undefined),-2.4,-4.3,-7.5,-3.1,4.5,2.6,x
Cc1ccc(NC(=S)NCC23C=CC(O2)C2C(=O)N(c4ccc(C)cc4)C(=O)C23)cc1 (centres undefined),-4.7,0.5,8.2,1.2,-0.9,7.1,x
O=C(O)CC1S/C(=N/N=C/C=C/c2ccccc2)NC1=O (centres undefined),-1.1,0.6,0.9,0.0,25.5*,-0.6,20.5
O=C(O)CN1C(=O)/C(=C2\SC(=S)N(C(Cc3ccccc3)C(=O)O)C2=O)c2ccccc21 (centres undefined),18.8,4.4,6.7,1.3,6.8,6.5,x
O=C(CN(c1ccccc1Cl)S(=O)(=O)c1ccccc1)NN=Cc1ccccc1C(=O)O,x,x,x,x,0.4,x,x
O=C(CCN1C(=O)/C(=C/c2cccs2)SC1=S)Nc1ccc(C(=O)O)c(O)c1,20.7,14.3,9.3,0.9,25.8*,7.3,18.0
COc1ccccc1-c1coc2cc(O)cc(O)c2c1=O,3.8,3.7,-1.3,0.5,48.2*,3.8,-6.0
O=C1OC(c2ccc3ccccc3c2O)(c2ccc3ccccc3c2O)c2ccccc21,7.9,x,18.1,-11.6,25.7*,8.2,-35.9
COc1ccccc1OCC(=O)NCC1CCCCC1,-4.4,3.6,4.5,1.0,3.9,4.3,x
COc1ccc(N(C)C(=O)c2cc3c(s2)-c2ccccc2S(=O)(=O)C3)cc1,-5.7,-0.1,-1.6,-1.7,7.5,2.9,x
NC(=S)n1[nH]c(-c2ccccc2)c(N=Nc2ccccc2C(=O)N2CCOCC2)c1=O,2.2,0.9,3.7,1.4,53.7*,2.5,5.6
Cc1ccccc1C(=O)NC(NC(=S)Nc1ccc(S(N)(=O)=O)cc1)C(Cl)(Cl)Cl (centres undefined),-10.6,-1.9,3.8,-0.6,3.6,-3.2,x

# Compound activity as filed in PubChem.
